In the library only some 3.4% were active in any assay of this set; here they are far more common.
S100A4 MyoIIA: inhibitors of human S100A4 binding to myosin IIA peptide; P26447; S100A4/TAMRA-MyoIIA peptide fluorescence polarization; inhibition, % at 10.7 µM; 360,000 compounds, 0.14% hits; AID 652163;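 active means mean inhibition of at least 70% across replicates, with every replicate also reaching that level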
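incubation = readout 5 min after mixing, signal stable up to 60 min | system = S100A4 monomer protein | buffer or medium = HEPES pH 7.2 with CaCl2, KCl, NaCl, DTT, Triton | benchmarks = neutral control DMSO, positive control TFP | also added = fluorescent myosin IIA peptide, 5 nM | compound dosing = one concentration per compound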
MLL AF4-AF9 inh: inhibitors of human MLL-AF4/AF9 interaction; P42568; AlphaScreen, biotin-AF4 peptide binding to FLAG-AF9; inhibition, % at 10 µM; 350,000 compounds, 0.47% hits;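 active means every replicate reaching a set inhibition limit, whatever the replicate mean, cut at about 25% in these data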;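 further: 0% = plate neutral control median and 100% = total signal loss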
E-selectin induc: induces E-selectin expression in human endothelial cells | P16581 | HUVEC E-selectin immunofluorescence imaging; normalized: neutral wells 0, TNF-alpha wells 100 | activation, % at 7.58 µM | 260,000 compounds, 0.37% hits | AID 686992;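 active means mean E-selectin-positive cell signal at least 10% of the positive control, reached in at least 60% of replicates, without over 20% cell loss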
Target sequence (P16581 whole entry, looked up): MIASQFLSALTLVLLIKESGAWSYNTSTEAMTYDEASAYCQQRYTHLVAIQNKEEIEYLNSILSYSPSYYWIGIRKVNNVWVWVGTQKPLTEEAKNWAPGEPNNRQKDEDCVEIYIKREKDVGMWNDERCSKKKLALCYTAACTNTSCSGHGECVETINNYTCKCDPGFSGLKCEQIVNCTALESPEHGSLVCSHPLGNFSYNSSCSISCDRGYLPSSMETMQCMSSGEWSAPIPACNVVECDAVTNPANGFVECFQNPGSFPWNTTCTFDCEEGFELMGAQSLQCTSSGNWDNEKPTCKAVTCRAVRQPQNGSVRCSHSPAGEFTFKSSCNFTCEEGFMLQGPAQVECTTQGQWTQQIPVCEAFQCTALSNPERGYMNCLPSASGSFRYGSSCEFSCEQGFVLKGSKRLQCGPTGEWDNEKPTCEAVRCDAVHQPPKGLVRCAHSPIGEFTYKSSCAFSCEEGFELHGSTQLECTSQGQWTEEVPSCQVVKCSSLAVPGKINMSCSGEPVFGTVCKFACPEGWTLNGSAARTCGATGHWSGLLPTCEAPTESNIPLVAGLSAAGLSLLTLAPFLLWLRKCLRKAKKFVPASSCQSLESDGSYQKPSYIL
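Test system: HUVEC | Signal: Immunofluorescence imaging | Read-out: Percent E-selectin-positive cells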
SIRT5 inh: inhibitors of human sirtuin-5 desuccinylase. 330,000 compounds, 1.1% hits. AID 652115. Purified SirT5, succinyl-peptide AMC, trypsin-coupled fluorescence. Q9NXA8. inhibition, % at 15 µM; in the data active means inhibition above about 15%
ERAP1 HTS inh: inhibitors of human ERAP1 aminopeptidase; AID 652197; 340,000 compounds, 0.15% hits; inhibition, % at 10.7 µM; recombinant ERAP1, Leu-AMC fluorescence, 60 min; Q9NZ08;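 active means mean replicate inhibition of at least 30%, or all replicates individually reaching that 30% level; inactive means mean below 30% and not every replicate reaching it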;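 further: 0% = neutral control wells and 100% = L-leucinethiol positive control wells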
Ecoli rRNA inh: inhibits bacterial ribosomal RNA function over humanized ribosomes; E. coli WT GFP vs humanized-ribosome RFP mutants, fluorescence, 24 h; active compounds read low; DMSO median 0, no signal -100; GFP signal change (wild-type ribosome), % (test concentration not listed); 350,000 compounds, 1.6% hits;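 active means significant combined selectivity score with lowered wild-type GFP, culture density cut under 30%, mutant RFP and density less affected; inactive means any of these conditions unmet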
The depositor's hits bear a star; ! = not confirmed by another sample.

C[C@@H]1CN([C@@H](C)CO)C(=O)c2cc(NS(=O)(=O)c3ccc(Cl)cc3)ccc2O[C@@H]1CN(C)CC1CC1 was read as S100A4 MyoIIA -12.4, MLL AF4-AF9 inh 7.2, E-selectin induc -0.4, SIRT5 inh 3.8, ERAP1 HTS inh 1.6 and Ecoli rRNA inh 1.8.
`COC(=O)c1cc(NC(=O)c2cc(-c3ccc(Cl)cc3)oc2C(F)(F)F)ccc1N1CCOCC1` gave S100A4 MyoIIA -11.6, MLL AF4-AF9 inh -2.6, E-selectin induc 0.2, SIRT5 inh -2.1, ERAP1 HTS inh 2.7 and Ecoli rRNA inh -10.0.
`CN(CC(=O)Nc1cccc(F)c1)C(=O)CCc1nc2ccccc2c(=O)[nH]1` gave S100A4 MyoIIA -2.7, MLL AF4-AF9 inh -2.3, E-selectin induc 0.0, SIRT5 inh 0.3, ERAP1 HTS inh 49.3* and Ecoli rRNA inh 13.9.
CC1=C(C(=O)OCc2ccccc2)C(c2ccc(Br)cc2)NC(=O)N1CCCC(=O)O (centres undefined) was read as S100A4 MyoIIA 6.9, MLL AF4-AF9 inh -2.3, E-selectin induc 0.1, SIRT5 inh -3.8, ERAP1 HTS inh 0.6 and Ecoli rRNA inh 1.4.
`C[C@H]1CN([C@@H](C)CO)C(=O)c2cccc(NC(=O)c3ccc(-c4nccs4)cc3)c2O[C@H]1CN(C)S(C)(=O)=O` gave S100A4 MyoIIA -4.7, MLL AF4-AF9 inh -1.2, E-selectin induc -3.7, SIRT5 inh 16.7*, ERAP1 HTS inh 0.2 and Ecoli rRNA inh 1.1.
Screening CN(C)CC#Cc1ccc([C@H]2[C@@H](CO)N3CCCCN(CC4CCOCC4)C[C@H]23)cc1 returned S100A4 MyoIIA 3.8, MLL AF4-AF9 inh 8.8, E-selectin induc -0.2, ERAP1 HTS inh 0.5 and Ecoli rRNA inh 8.6.
For Cc1noc(C)c1S(=O)(=O)Nc1ccccc1Cl the results were S100A4 MyoIIA -2.9, MLL AF4-AF9 inh -0.3, SIRT5 inh -2.2, ERAP1 HTS inh 1.6 and Ecoli rRNA inh 9.5.
O=C(Nc1ccc(F)cc1)N[C@H]1CC[C@H](CCNS(=O)(=O)c2cccc(Cl)c2)O[C@@H]1CO was read as S100A4 MyoIIA 52.9, MLL AF4-AF9 inh 4.0, E-selectin induc 0.0, SIRT5 inh 8.3, ERAP1 HTS inh -1.0 and Ecoli rRNA inh -17.4*!.
Cc1[nH]c2ccc(-c3n[nH]c(=S)n3C)cc2c1C was read as S100A4 MyoIIA 1.6, MLL AF4-AF9 inh -2.9, SIRT5 inh -0.4, ERAP1 HTS inh 1.3 and Ecoli rRNA inh -15.8*.
`Cc1sc2ncnc(N3CCCCC3)c2c1C` gave S100A4 MyoIIA -4.0, MLL AF4-AF9 inh 1.6, SIRT5 inh 14.9, ERAP1 HTS inh -2.5 and Ecoli rRNA inh -48.6.
CO[C@H]1CN(C)C(=O)c2ccc(NC(=O)c3cnccn3)cc2OC[C@@H](C)NC[C@H]1C was read as E-selectin induc -0.1 and Ecoli rRNA inh 4.3.
CC(C)C[C@@H]1COc2cc(NCCO)ccc2S(=O)(=O)N1 was read as S100A4 MyoIIA 6.2, MLL AF4-AF9 inh -3.7, E-selectin induc 0.0, SIRT5 inh -6.8, ERAP1 HTS inh 6.0 and Ecoli rRNA inh 1.1.
COc1cc(/C=C/C(=O)OCC(=O)N2CC(=O)Nc3ccccc32)ccc1O was read as S100A4 MyoIIA -0.1, MLL AF4-AF9 inh 1.2, E-selectin induc 0.2, SIRT5 inh 15.3* and Ecoli rRNA inh -3.4.
For O=C(C[C@H]1C[C@H]2c3cc(NC(=O)Nc4ccccc4F)ccc3O[C@H]2[C@@H](CO)O1)NCCc1ccccc1 the results were S100A4 MyoIIA 1.2, MLL AF4-AF9 inh -3.9, E-selectin induc 0.2, SIRT5 inh 2.6, ERAP1 HTS inh 0.3 and Ecoli rRNA inh 0.2.
Screening CCC(=O)NC(c1ccc(OC)cc1)c1c(O)ccc2ccccc12 (centres undefined) returned S100A4 MyoIIA -1.1, MLL AF4-AF9 inh -3.4, E-selectin induc 0.4, SIRT5 inh -0.1, ERAP1 HTS inh -4.1 and Ecoli rRNA inh -32.9.
